Source: ChEMBL document CHEMBL4433213, “Investigation on 2',3'-O-Substituted ATP Derivatives and Analogs as Novel P2X3 Receptor Antagonists” (ACS Med Chem Lett, 2019)

Key:
[1] = biological target: T1, P2X purinoceptor 1 (Homo sapiens) (UniProt P51575); assay: Antagonist activity at human P2X1R transfected in human 1321N1 cells assessed as inhibition of ATP-induced calcium influx relative to control; assay type: cell-based; conditions: concentration not given here
T1 sequence (whole entry): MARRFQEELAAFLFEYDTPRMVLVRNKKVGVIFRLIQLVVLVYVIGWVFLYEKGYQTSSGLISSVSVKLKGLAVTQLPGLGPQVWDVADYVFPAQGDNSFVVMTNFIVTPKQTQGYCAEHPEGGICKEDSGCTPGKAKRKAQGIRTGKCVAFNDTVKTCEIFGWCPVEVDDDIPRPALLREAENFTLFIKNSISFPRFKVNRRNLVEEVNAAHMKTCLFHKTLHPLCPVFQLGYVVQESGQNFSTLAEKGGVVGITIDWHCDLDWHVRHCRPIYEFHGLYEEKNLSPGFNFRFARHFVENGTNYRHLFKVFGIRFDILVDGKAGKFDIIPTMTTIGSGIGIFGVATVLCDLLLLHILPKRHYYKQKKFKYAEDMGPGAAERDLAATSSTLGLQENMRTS
How it was run: (§1)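 1321N1 astrocytoma cells stably expressing human P2X1, P2X2, P2X3 or P2X4 receptor. Calcium influx was induced by ATP at the EC80 for each subtype. Results are given as IC50 (μM) or % inhibition at the indicated concentration.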

P2X purinoceptor 3 [2] = biological target: T2, P2X purinoceptor 3 (Homo sapiens, UniProt P56373); assay: Antagonist activity at human P2X3R transfected in human 1321N1 cells assessed as inhibition of ATP-induced calcium influx; assay type: cell-based; how it was run: as §1
T2 sequence (P56373 whole entry): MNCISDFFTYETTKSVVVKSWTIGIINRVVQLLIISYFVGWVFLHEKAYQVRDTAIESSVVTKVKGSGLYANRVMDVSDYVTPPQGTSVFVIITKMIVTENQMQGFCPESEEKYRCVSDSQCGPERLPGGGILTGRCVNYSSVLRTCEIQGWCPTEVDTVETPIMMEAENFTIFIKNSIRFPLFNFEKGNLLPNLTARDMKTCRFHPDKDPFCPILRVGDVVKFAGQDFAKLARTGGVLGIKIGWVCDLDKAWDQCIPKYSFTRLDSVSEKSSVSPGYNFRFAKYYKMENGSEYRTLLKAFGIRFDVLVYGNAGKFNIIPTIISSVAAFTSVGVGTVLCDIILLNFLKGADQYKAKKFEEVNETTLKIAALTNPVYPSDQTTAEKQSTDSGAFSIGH

P2X purinoceptor 4 = biological target: T3, P2X purinoceptor 4 (Homo sapiens, UniProt Q99571); assay: Antagonist activity at human P2X4R transfected in human 1321N1 cells assessed as inhibition of ATP-induced calcium influx; assay type: cell-based; how it was run: as §1
T3 sequence (Q99571 whole entry): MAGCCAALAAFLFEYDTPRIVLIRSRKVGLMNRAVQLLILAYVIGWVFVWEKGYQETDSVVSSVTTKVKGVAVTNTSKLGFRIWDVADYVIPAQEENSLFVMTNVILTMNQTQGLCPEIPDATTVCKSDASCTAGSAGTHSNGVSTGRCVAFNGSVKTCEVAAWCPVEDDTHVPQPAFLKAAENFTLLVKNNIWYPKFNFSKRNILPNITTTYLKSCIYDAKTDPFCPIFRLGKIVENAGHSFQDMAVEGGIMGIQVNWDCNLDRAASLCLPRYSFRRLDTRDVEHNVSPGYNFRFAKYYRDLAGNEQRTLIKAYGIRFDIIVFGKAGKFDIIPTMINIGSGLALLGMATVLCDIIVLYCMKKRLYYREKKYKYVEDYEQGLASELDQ

P2X purinoceptor 7 = biological target: T4, P2X purinoceptor 7 (Homo sapiens, UniProt Q99572); assay: Antagonist activity at human P2X7R transfected in human 1321N1 cells assessed as inhibition of Bz-ATP-induced calcium influx; assay type: cell-based
T4 sequence (Q99572 whole entry): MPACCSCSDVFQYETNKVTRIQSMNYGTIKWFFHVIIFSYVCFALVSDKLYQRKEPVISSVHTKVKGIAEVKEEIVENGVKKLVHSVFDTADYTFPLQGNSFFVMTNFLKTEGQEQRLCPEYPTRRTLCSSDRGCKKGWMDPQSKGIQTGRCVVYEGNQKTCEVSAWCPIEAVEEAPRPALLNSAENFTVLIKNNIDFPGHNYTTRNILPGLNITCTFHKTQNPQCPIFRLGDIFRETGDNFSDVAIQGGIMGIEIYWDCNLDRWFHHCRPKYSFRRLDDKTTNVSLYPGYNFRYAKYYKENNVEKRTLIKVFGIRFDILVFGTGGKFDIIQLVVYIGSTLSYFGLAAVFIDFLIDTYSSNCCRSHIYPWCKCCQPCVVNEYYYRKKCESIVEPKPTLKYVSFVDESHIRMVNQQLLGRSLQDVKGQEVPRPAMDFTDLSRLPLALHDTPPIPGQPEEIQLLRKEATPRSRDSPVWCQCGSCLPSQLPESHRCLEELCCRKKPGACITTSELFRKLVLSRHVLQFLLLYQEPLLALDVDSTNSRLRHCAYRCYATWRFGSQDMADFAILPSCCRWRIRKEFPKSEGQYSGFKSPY

[3] = biological target: T5, P2X purinoceptor 3 (Homo sapiens) (UniProt P56373); assay: Antagonist activity at human P2X3R transfected in human 1321N1 cells assessed as inhibition of ATP-induced calcium influx relative to control; assay type: cell-based; conditions: concentration not given here; how it was run: as §1
T5 sequence (whole entry): T2 sequence (P56373 whole entry)

P2X purinoceptor 2 = biological target: T6, P2X purinoceptor 2 (Homo sapiens, UniProt Q9UBL9); assay: Antagonist activity at human P2X2R transfected in human 1321N1 cells assessed as inhibition of ATP-induced calcium influx; assay type: cell-based; how it was run: as §1
T6 sequence (Q9UBL9 whole entry): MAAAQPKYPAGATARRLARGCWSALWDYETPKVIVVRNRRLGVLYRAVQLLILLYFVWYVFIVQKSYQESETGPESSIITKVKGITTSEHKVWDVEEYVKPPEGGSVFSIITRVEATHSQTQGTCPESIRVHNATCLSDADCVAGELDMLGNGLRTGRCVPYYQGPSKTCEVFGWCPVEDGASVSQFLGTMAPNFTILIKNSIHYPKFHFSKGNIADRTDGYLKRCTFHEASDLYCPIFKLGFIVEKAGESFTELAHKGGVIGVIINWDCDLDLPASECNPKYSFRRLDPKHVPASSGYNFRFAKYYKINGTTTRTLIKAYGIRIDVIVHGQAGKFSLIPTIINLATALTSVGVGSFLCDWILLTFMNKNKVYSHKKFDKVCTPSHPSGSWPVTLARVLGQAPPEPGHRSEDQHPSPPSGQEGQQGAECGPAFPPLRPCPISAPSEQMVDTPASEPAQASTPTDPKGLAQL

[4] = biological target: T7, P2X purinoceptor 7 (Homo sapiens) (UniProt Q99572); assay: Antagonist activity at human P2X7R transfected in human 1321N1 cells assessed as inhibition of Bz-ATP-induced calcium influx relative to control; assay type: cell-based; conditions: concentration not given here
T7 sequence (whole entry): T4 sequence (Q99572 whole entry)

P2X purinoceptor 1 = biological target: T8, P2X purinoceptor 1 (Homo sapiens, UniProt P51575); assay: Antagonist activity at human P2X1R transfected in human 1321N1 cells assessed as inhibition of ATP-induced calcium influx; assay type: cell-based; how it was run: as §1
T8 sequence (P51575 whole entry): T1 sequence (whole entry)

[5] = biological target: T9, P2X purinoceptor 2 (Homo sapiens) (UniProt Q9UBL9); assay: Antagonist activity at human P2X2R transfected in human 1321N1 cells assessed as inhibition of ATP-induced calcium influx relative to control; assay type: cell-based; conditions: concentration not given here; how it was run: as §1
T9 sequence (whole entry): T6 sequence (Q9UBL9 whole entry)

[6] = biological target: T10, P2X purinoceptor 4 (Homo sapiens) (UniProt Q99571); assay: Antagonist activity at human P2X4R transfected in human 1321N1 cells assessed as inhibition of ATP-induced calcium influx relative to control; assay type: cell-based; conditions: concentration not given here; how it was run: as §1
T10 sequence (whole entry): T3 sequence (Q99571 whole entry)

P2X purinoceptor 3 [7] = biological target: T11, P2X purinoceptor 3 (Mus musculus, UniProt Q3UR32); assay: Antagonist activity at P2X3R in mouse TG sensory neurons assessed as inhibition of P2X3R agonist alpha,beta-meATP-induced current at -65 mV holding potential by whole cell voltage clamp method
T11 sequence (Q3UR32 whole entry): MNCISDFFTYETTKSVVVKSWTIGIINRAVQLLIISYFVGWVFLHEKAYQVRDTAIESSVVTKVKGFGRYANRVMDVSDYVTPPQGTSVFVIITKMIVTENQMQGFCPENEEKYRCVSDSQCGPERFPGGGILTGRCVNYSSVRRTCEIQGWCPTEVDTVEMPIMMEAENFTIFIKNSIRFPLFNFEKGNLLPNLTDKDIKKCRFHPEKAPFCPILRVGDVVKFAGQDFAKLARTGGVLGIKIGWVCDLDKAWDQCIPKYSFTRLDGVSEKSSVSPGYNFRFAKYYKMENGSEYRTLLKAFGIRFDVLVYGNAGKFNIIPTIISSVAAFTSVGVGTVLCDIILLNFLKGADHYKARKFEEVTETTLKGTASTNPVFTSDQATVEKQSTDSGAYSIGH
How it was run: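 Mouse trigeminal sensory neurons were recorded by whole-cell patch clamp. Test compound (0.001–10 μM) was applied before 10 μM α,β-meATP, and inhibition of the agonist-evoked P2X3 current was measured. IC50 was taken from concentration–inhibition curves. N = 5–6 cells.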

Homo sapiens [8] = species: Homo sapiens; assay: Selectivity ratio of IC50 for human P2X1R transfected in human […] 1321N1 cells to IC50 for human transfected in human 1321N1 cells; assay type: cell-based
Homo sapiens [9] = species: Homo sapiens; assay: Selectivity ratio of IC50 for human P2X4R transfected in human […] 1321N1 cells to IC50 for human transfected in human 1321N1 cells; assay type: cell-based
Homo sapiens [10] = species: Homo sapiens; assay: Selectivity ratio of IC50 for human P2X7R transfected in human […] 1321N1 cells to IC50 for human transfected in human 1321N1 cells; assay type: cell-based

SMILES	inhibition [1]	IC50 (P2X purinoceptor 3 [2])	IC50 (P2X purinoceptor 4)	IC50 (P2X purinoceptor 7)	inhibition [3]	IC50 (P2X purinoceptor 2)	inhibition [4]	IC50 (P2X purinoceptor 1)	inhibition [5]	inhibition [6]	IC50 (P2X purinoceptor 3 [7])	Ratio IC50 (Homo sapiens [8])	Ratio IC50 (Homo sapiens [9])	Ratio IC50 (Homo sapiens [10])
CC1(C)O[C@@H]2[C@H](O1)[C@@H](C(=O)N[C@@H](CCC(=O)O)C(=O)O)O[C@H]2n1cnc2c(N)ncnc21	21%	> 100 µM	> 100 µM	> 30 µM	15%	> 100 µM	-9%	> 100 µM	6%	-6%	–	–	–	–
CC1(C)O[C@@H]2[C@H](O1)[C@@H](COC(=O)c1cc(C(=O)O)c(C(=O)O)cc1C(=O)O)O[C@H]2n1cnc2c(N)ncnc21	13%	≥ 100 µM	> 30 µM	> 30 µM	56%	> 10 µM	–	> 10 µM	30%	35%	–	–	–	–

Further lines, with some results ahead:

inhibition [1]	IC50 (P2X purinoceptor 3 [2])	IC50 (P2X purinoceptor 4)	IC50 (P2X purinoceptor 7)	inhibition [3]	IC50 (P2X purinoceptor 2)	inhibition [4]	IC50 (P2X purinoceptor 1)	inhibition [5]	inhibition [6]	IC50 (P2X purinoceptor 3 [7])	SMILES	Ratio IC50 (Homo sapiens [8])	Ratio IC50 (Homo sapiens [9])	Ratio IC50 (Homo sapiens [10])
27%	5.83 µM	12.4 µM	> 100 µM	–	> 100 µM	21%	> 100 µM	16%	–	0.211 µM	Nc1ncnc2c1ncn2[C@@H]1O[C@H](COP(=O)(O)OP(=O)(O)OP(=O)(O)O)[C@H]2O[C@H](c3ccccc3)O[C@H]21	–	–	–
–	0.883 µM	29.6 µM	> 100 µM	–	> 100 µM	30%	8.06 µM	20%	–	0.083 µM	Nc1ncnc2c1ncn2[C@@H]1O[C@H](COP(=O)(O)OP(=O)(O)OP(=O)(O)O)[C@H]2OC3(CCCCC3)O[C@H]21	10	–	–
44%	0.611 µM	11 µM	8.53 µM	–	> 100 µM	–	≥ 10 µM	18%	–	0.081 µM	Nc1ncnc2c1ncn2[C@@H]1O[C@H](COP(=O)(O)OP(=O)(O)OP(=O)(O)O)[C@H]2O[C@@H](c3ccccc3)O[C@H]21	–	14	18
